Most compounds without a hit are left out; they make up all but 3.5% or so of the library.
FLuc stim CS: FLuc activators, initial screening, artefact control for FLuc-dependent activation tests, biochemical, ATPlite luminescence | Luciferin 4-monooxygenase (Photinus pyralis), P08659 | ATPlite luciferase biochemical, 10 min; 0 = ATP-free wells, 1 = DMSO control | activation factor at 10 µM | 200,000 tested, under 10 active | AID 1027, 2008;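 active = luciferase activation factor, scaled between plate controls, of at least 2 with compound at 10 µM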
Target sequence (P08659 whole entry, looked up): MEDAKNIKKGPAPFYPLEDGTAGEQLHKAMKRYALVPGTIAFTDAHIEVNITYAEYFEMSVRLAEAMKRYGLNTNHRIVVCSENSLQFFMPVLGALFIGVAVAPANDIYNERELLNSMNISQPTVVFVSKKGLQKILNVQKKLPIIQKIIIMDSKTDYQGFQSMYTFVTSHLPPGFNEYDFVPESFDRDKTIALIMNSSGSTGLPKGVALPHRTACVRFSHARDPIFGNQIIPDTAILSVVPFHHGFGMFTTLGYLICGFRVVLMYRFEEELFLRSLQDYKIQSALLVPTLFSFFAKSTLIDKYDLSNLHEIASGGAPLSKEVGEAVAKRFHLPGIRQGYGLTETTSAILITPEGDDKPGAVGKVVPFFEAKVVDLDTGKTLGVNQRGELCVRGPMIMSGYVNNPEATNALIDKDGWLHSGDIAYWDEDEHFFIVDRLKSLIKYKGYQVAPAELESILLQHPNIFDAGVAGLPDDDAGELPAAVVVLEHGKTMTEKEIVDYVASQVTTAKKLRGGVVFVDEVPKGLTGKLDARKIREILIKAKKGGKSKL
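Assay system – cell-free luciferase reagent · Medium – PBS-based ATP solution · Dosing – test compounds dosed from 2 mM stocks in 100% DMSO · Timing – 10 min, room temperature · Technique – light output (luminescence) · Measure – luminescence gain marking luciferase activators · Controls – No-ATP low control, compound-free enzyme-plus-ATP high control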
APP 5'UTR act: activators of APP 5'UTR luciferase reporter, primary screen, SH-SY5Y cells. SH-SY5Y APP 5'UTR luciferase reporter, luminescence; zero percent = DMSO vehicle wells. activation, % at 2 µM. 190,000 compounds, 1% hits;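 active = activation above a set limit, based on mean plus 3 SD of controls, cut at about 140% in these data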
NF-kB neuron act: activators of NF-kB expression in neurons, primary screen, cell-based, HTS | human neuronal cells, NF-kB reporter expression; hits give high values | fold change at 12.5 µM | 190,000 compounds, 1.6% hits | AID 1239, 2008; in the data active = fold change above about 3.3
FLuc inhib CS: firefly luciferase enzyme inhibitors, primary screen, artefact control for luciferase-based inhibitor screens, biochemical, luminescence, ATPLite; inhibition, % at 10 µM; Luciferin 4-monooxygenase (Photinus pyralis), P08659; 10 min; AID 1006, 2008; 200,000 compounds, 1.5% hits;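 active = inhibition above about 50% when tested at 10 µM, limit read from the data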
STAT1 act: STAT1 signaling activators, primary screen, cell-based, HTS, luciferase reporter; activation (% of control), % at 5.5 µM; AID 932, 2007; NIH 3T3 STAT1-luciferase reporter, IFN-gamma, luminescence; 100% = IFN-gamma alone, no compound; 200,000 compounds, 2.6% hits;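 active = activation above the screen-wide mean activation plus 3 SD, cut at about 130% in these data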;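 note: raw ratio to IFN-gamma control signal so 100% means no change and 0% no light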
Pf gametocyte: late stage P. falciparum gametocyte viability inhibitors, primary screen, ATP luminescence, HTS; P. falciparum stage V gametocytes, 24 h; 150,000 compounds, 0.065% hits; AID 743093, 2013; inhibition, % at 10.9 µM;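 active = inhibition above the mean plus 3 SD of compounds within the control limits, set per campaign, cut at about 38% in these data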;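 note: 0% = DMSO wells and 100% = medium only without gametocytes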
Active calls of the source: *.

Results for FC(F)(F)c1cnc(COc2cc(Cl)cc(Cl)c2)c(Cl)c1 ?
Pf gametocyte: 8.9

How did Cc1ccc(N(CC(=O)Nc2cc(C)ccc2C)S(C)(=O)=O)cc1 do in these assays?
Pf gametocyte: -1.7

What do the screens show for `Nc1ccc2oc(-c3ccccc3Cl)cc(=O)c2c1O`?
FLuc stim CS: 0.8; APP 5'UTR act: 44.5; NF-kB neuron act: 6.53*; FLuc inhib CS: 21.7; STAT1 act: 122.4; Pf gametocyte: -20.8

What do the screens show for `COc1cc(/C=N/N=C(\N)c2nonc2N)cc(OC)c1O`?
Pf gametocyte: -5.8

How did O=C(O)c1csc(-c2ccccc2)n1 do in these assays?
Pf gametocyte: -4.9

How did Cc1cc(=O)cc(C)n1-c1ccc(Cl)cc1 do in these assays?
FLuc stim CS: 1; APP 5'UTR act: -8.6; NF-kB neuron act: 0.89; FLuc inhib CS: -4.7; STAT1 act: 92.6; Pf gametocyte: -18.1

Results for COc1ccc(C(=O)/C=C/Nc2cccc(O)c2)cc1 ?
FLuc stim CS: 0; APP 5'UTR act: 194.7*; NF-kB neuron act: 13.5*; FLuc inhib CS: 95.2*; STAT1 act: 108.4; Pf gametocyte: 10.7

Results for COC(=O)CNc1c(-c2ccccn2)nc2ccc(Br)cn12 ?
FLuc stim CS: 0.2; APP 5'UTR act: 95.8; NF-kB neuron act: 1; FLuc inhib CS: 77.0*; STAT1 act: 149.5*; Pf gametocyte: -11.4

How did C/C(=N\NC(=O)C1(C)NC(C)(C)Cc2ccccc21)c1ccccc1 (centres undefined) do in these assays?
FLuc stim CS: 1; APP 5'UTR act: -18.7; NF-kB neuron act: 1.04; FLuc inhib CS: -2.6; STAT1 act: 101.9; Pf gametocyte: 22.3

Results for O=C(O)C(=O)/C(=C\c1ccc(Cl)cc1)c1ccc2ccccc2n1 ?
FLuc stim CS: 1; APP 5'UTR act: 85.8; NF-kB neuron act: 1.12; FLuc inhib CS: -1.5; STAT1 act: 130.1*; Pf gametocyte: 2.7

Results for Cn1ccc2cc(-c3ccc4ncnc(NCc5cccs5)c4c3)ccc21 ?
Pf gametocyte: 14.3

Results for Cc1csc(NC(=O)CN2C(=O)c3ccccc3C2=O)c1C(N)=O ?
Pf gametocyte: -9.0

Results for Cc1nc2ccc(NC(=O)c3sccc3C)cc2s1 ?
FLuc stim CS: 0.7; APP 5'UTR act: 162.8*; NF-kB neuron act: 4.71*; FLuc inhib CS: 34.0; STAT1 act: 143.3*

How did Cn1c2ccccc2c2cnn(CC(=O)N3CCCCC3)c(=O)c21 do in these assays?
Pf gametocyte: -19.4

Results for Cc1ccc(S(=O)(=O)Nc2ccc(-c3nc4ccc(C)cc4s3)cc2)cc1 ?
APP 5'UTR act: 3.0; NF-kB neuron act: 0.84; STAT1 act: 107.7; Pf gametocyte: 19.5

Results for CCOc1ccc(C(=O)NCCc2ccccc2)cc1 ?
FLuc stim CS: 0.3; APP 5'UTR act: 123.1; NF-kB neuron act: 3.64*; FLuc inhib CS: 72.8*; STAT1 act: 95.8; Pf gametocyte: 4.3

What do the screens show for `Cc1cccc(/C(N)=N/OC(=O)CCC2CCCCC2)c1`?
FLuc stim CS: 0.5; APP 5'UTR act: 22.9; NF-kB neuron act: 1.28; FLuc inhib CS: 53.5*; STAT1 act: 112.3; Pf gametocyte: 3.3

From PubChem
